Active and inactive are the calls of the source. The calls are words filed in the database; no cut-off is given here.
Columns and labels:
[1] = target: Rho-related GTP-binding protein RhoB (Homo sapiens) (UniProt P62745); test: Transactivation of RhoB (unknown origin) transfected in human HeLa cells at 5 uM by dual luciferase reporter gene assay; format: cell-based
Summary of the method: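 HeLa cells at 75–90% confluency were transiently cotransfected with a pGL2-RhoB-firefly luciferase promoter construct, then exposed to compounds. RhoB promoter activation was read as luciferase activity with a dual-luciferase reporter system. NSC126188 and perifosine, each at the same concentration as the compounds, served as positive controls.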

[2] = tested on: HCT-15; test: Growth inhibition of human HCT15 cells by SRB assay; format: functional
[3] = tested on: PC-3; test: Growth inhibition of human PC3 cells by SRB assay; format: functional
[4] = tested on: NUGC-3; test: Growth inhibition of human NUGC3 cells by SRB assay; format: functional
[5] = tested on: NCI-H23; test: Growth inhibition of human NCI-H23 cells by SRB assay; format: functional
[6] = tested on: MDA-MB-231; test: Growth inhibition of human MDA-MB-231 cells by SRB assay; format: functional
[7] = tested on: ACHN; test: Growth inhibition of human ACHN cells by SRB assay; format: functional

Rho-related GTP-binding protein RhoB (Homo sapiens), sequence (P62745 whole entry): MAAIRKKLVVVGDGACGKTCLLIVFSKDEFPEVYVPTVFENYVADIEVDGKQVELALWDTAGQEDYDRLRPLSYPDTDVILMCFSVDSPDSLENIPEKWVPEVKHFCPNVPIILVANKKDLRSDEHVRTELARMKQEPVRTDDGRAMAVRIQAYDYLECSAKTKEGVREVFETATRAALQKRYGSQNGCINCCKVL

Activity [1]	GI50 [2]	GI50 [3]	GI50 [5] [nM]	GI50 [6]	GI50 [7]	Compound	GI50 [4] [nM]
Active	580 nM	480 nM	–	–	–	CCCCCCCCCCCCCCCC(=O)N1CC[N+](C)(C)CC1	290
Active	inactive	450 nM	1070	1160 nM	1000 nM	CCCCCCCCCCCCCC(=O)N1CCC[N+](C)(Cc2ccccc2)CC1 (stereo not given)	310
Active	1860 nM	270 nM	1180	680 nM	1610 nM	CCCCCCCCCCCCCC(=O)N1CCC[N+](C)(CC)CC1 (stereo not given)	220
Active	1700 nM	360 nM	1360	980 nM	490 nM	CCCCCCCCCCCCCC(=O)N1CCC[N+](C)(C)CC1	80
Active	380 nM	620 nM	800	830 nM	1330 nM	CCCCCCCCCCCCCCS(=O)(=O)N1CCC[N+](C)(C)CC1	250
–	inactive	1020 nM	3940	inactive	4500 nM	CCCCCCCCCCCCS(=O)(=O)Nc1ccc([N+](C)(C)C)cc1	1210
–	–	440 nM	–	–	–	CCCCCCCCCCCCCCCCCCOP(=O)([O-])OC1CC[N+](C)(C)CC1 [PERIFOSINE]	540
–	inactive	450 nM	1480	1480 nM	1100 nM	CCCCCCCCCCCCCC(=O)N1CCC[N+](C)(Cc2ccc(F)cc2)CC1 (stereo not given)	940
Active	770 nM	400 nM	3400	590 nM	2010 nM	CCCCCCCCCCCCCCCCS(=O)(=O)N1CCC[N+](C)(C)CC1	380
–	inactive	630 nM	1450	1340 nM	1930 nM	CCCCCCCCCCCCCCCC(=O)N1CCC[N+](C)(Cc2cccc(OC(F)(F)F)c2)CC1 (stereo not given)	870
Active	inactive	180 nM	890	710 nM	820 nM	CCCCCCCCCCCCCC(=O)N1CCC[N+](C)(Cc2cccc([N+](=O)[O-])c2)CC1 (stereo not given)	460
–	400 nM	240 nM	1160	670 nM	570 nM	CCCCCCCCCCCCCCCCCC(=O)N1CCC[N+](C)(C)CC1	260
–	2370 nM	790 nM	1800	2830 nM	3150 nM	CCCCCCCCCCCCCCCC(=O)Nc1ccc([N+](C)(C)C)cc1	700
Active	930 nM	400 nM	2380	940 nM	400 nM	CCCCCCCCCCCCCCCC(=O)N1CCC[N+](C)(C)CC1	210
Active	960 nM	380 nM	960	840 nM	1160 nM	CCCCCCCCCCCCS(=O)(=O)N1CCC[N+](C)(C)CC1	240
–	1220 nM	1200 nM	3290	4340 nM	1870 nM	CCCCCCCCCCCCCCCCCC(=O)Nc1ccc([N+](C)(C)C)cc1	410
Active	990 nM	inactive	3840	2220 nM	2780 nM	CCCCCCCCCCCCCCCCCCCC(=O)N1CCC[N+](C)(C)CC1	360
Active	inactive	180 nM	280	450 nM	440 nM	C=CC[N+]1(C)CCCN(C(=O)CCCCCCCCCCCCC)CC1 (stereo not given)	260
–	3020 nM	1630 nM	1930	3680 nM	1760 nM	CCCCCCCCCCCCCCCCCCCC(=O)Nc1ccc([N+](C)(C)C)cc1	1280
–	1360 nM	540 nM	4140	3560 nM	4540 nM	CCCCCCCCCCCCCC(=O)Nc1ccc([N+](C)(C)C)cc1	740
–	3380 nM	900 nM	730	4540 nM	inactive	CCCCCCCCCCCCCCS(=O)(=O)Nc1ccc([N+](C)(C)C)cc1	1740
